Data on nine compounds can be found in PMC9305408 (Chemmedchem, 2022).

Values after ≈ are worked out from the molar mass of the structure shown.

What all share (assay type): cell-based
Experiment [1] deals with Pseudomonas aeruginosa ATCC 27853. Briefly: MIC, broth microdilution. As to conditions: ATCC27853, 24 h, read-out: minimum inhibitory concentration (MIC). A digest of the protocol:
(§1)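 Run by broth microdilution in Mueller-Hinton broth. A 10 mg/mL test sample was added to the first well and serially diluted 1:2 across 12 wells. Bacteria were added to about 10⁶ CFU/mL final, and plates were incubated at 37 °C for 24 h. Resazurin was then added for 2 h at 37 °C, and reduction from blue to pink scored growth. MIC was determined in triplicate.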
On the technique in general: Broth dilution looks for growth in wells or tubes with falling amounts of substance.

In experiment [2] the test system is Escherichia coli ATCC 25922. Briefly: MIC, broth microdilution. As to conditions: ATCC25922, 24 h, read-out: minimum inhibitory concentration (MIC). The method, boiled down: as §1
In experiment [3] the test system is Bacillus subtilis ATCC 3366. Briefly: MIC, broth microdilution. As to conditions: ATCC3366, 24 h, read-out: minimum inhibitory concentration (MIC). The method, boiled down:
as §1

Experiment [4] deals with Candida albicans. Briefly: MIC, broth microdilution. As to conditions: 48 h, read-out: minimum inhibitory concentration (MIC). The method, boiled down: (§2)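 Twofold serial dilutions of test compound in Mueller-Hinton broth were run across 12 wells, starting from 10 mg/mL in the first well. Fungal suspension was added at about 10⁶ CFU/mL final, then plates were incubated at 28 °C for 48 h. Resazurin was added for 2 h at 37 °C, with blue-to-pink reduction scored as growth. MIC was determined in triplicate.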

Experiment [5] has as its system Staphylococcus aureus ATCC 29213. Briefly: MIC, broth microdilution. The note with it: ATCC29213, 24 h, read-out: minimum inhibitory concentration (MIC). The method, boiled down:
as §1

Experiment [6] has as its system Aspergillus niger. Briefly: MIC, broth microdilution. The note with it: 48 h, read-out: minimum inhibitory concentration (MIC). A digest of the protocol:
as §2

Experiment [7] relates to Candida albicans. Briefly: Agar disc diffusion. As to conditions: 6 mm discs, 6 μl of 10 mg/mL. A general note: Agar diffusion results depend on both activity and mobility in agar.
Experiment [8] relates to Aspergillus niger. Briefly: Agar disc diffusion. As to conditions: 6 mm discs, 6 μl of 10 mg/mL.
For experiment [9], the system named is Bacillus subtilis ATCC 3366. Briefly: Agar disc diffusion. The note with it: ATCC3366, read-out: diameter of the inhibition zone. The method, boiled down:
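Agar plates (30 ml medium) were each spread with 100 μl fresh culture of one organism. Sterile 6 mm paper discs were loaded with 6 μl of 10 mg/mL test sample. Plates were sealed against evaporation and incubated at 37 °C for 24 h. Inhibition zone diameter was measured in mm, averaged over three independent determinations.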

As for `C#CCn1c(=O)cc(C(=O)N[C@@H](C)C(=O)OC)c2cc(Br)ccc21` [Compound 2 b, Methyl (S)‐6‐bromo‐2‐[2‐oxo‐1‐(prop‐2‐yn‐1‐yl)‐1,2‐dihydroquinoline‐4‐carboxamido]propanoate], the MIC in experiment [1] was 2500 µg/mL (≈ 6390 µM); in experiment [2], 620 µg/mL (≈ 1580 µM); in experiment [3] it was 2500 µg/mL (≈ 6390 µM); in experiment [4], 10000 µg/mL (≈ 25600 µM); in [5], 2500 µg/mL (≈ 6390 µM).
Consider `COC(=O)C(NC(=O)c1ccccc1)n1cc(Cn2c(=O)cc(C(=O)N[C@@H](C)C(=O)OC)c3ccccc32)nn1` (stereo partly drawn) [Compound 3a5, Methyl (S)‐2‐{2‐oxo‐1‐[(1‐(1‐benzamido‐2‐methoxy‐2‐oxoethyl)‐1H‐1,2,3‐triazol‐4‐yl)methyl]‐1,2‐dihydroquinoline‐4‐carboxamido}propanoate], for which the MIC came out at 78 µg/mL (≈ 143 µM) in experiment [1]; 19.5 µg/mL (≈ 35.7 µM) in experiment [2]; 310 µg/mL (≈ 567 µM) in experiment [3]; 5000 µg/mL (≈ 9150 µM) in experiment [4]; 10000 µg/mL (≈ 18300 µM) in [6]; 39 µg/mL (≈ 71.4 µM) in experiment [5].
As to `COC(=O)[C@H](C)NC(=O)c1cc(=O)n(Cc2cn(Cc3ccccc3C)nn2)c2ccccc12` [Compound 3a3, Methyl (S)‐2‐{2‐oxo‐1‐[(1‐(2‐methylbenzyl)‐1H‐1,2,3‐triazol‐4‐yl)methyl]‐1,2‐dihydroquinoline‐4‐carboxamido}propanoate], the MIC stood at 1250 µg/mL (≈ 2720 µM) in [1]; 39 µg/mL (≈ 84.9 µM) in experiment [2]; 2500 µg/mL (≈ 5440 µM) in [3]; 10000 µg/mL (≈ 21800 µM) in [4]; 1250 µg/mL (≈ 2720 µM) in experiment [5].
Regarding `COC(=O)[C@H](C)NC(=O)c1cc(=O)n(Cc2cn(Cc3ccccc3)nn2)c2ccccc12` [Compound 3a2, Methyl (S)‐2‐{2‐oxo‐1‐[(1‐benzyl‐1H‐1,2,3‐triazol‐4‐yl)methyl]‐1,2‐dihydroquinoline‐4‐carboxamido}propanoate], the MIC in experiment [1] turned out to be 2500 µg/mL (≈ 5610 µM); in experiment [2], 310 µg/mL (≈ 696 µM); in [3], 2500 µg/mL (≈ 5610 µM); in [4], 10000 µg/mL (≈ 22400 µM); in experiment [5], 2500 µg/mL (≈ 5610 µM).
For `C#CCn1c(=O)cc(C(=O)N[C@@H](C)C(=O)OC)c2ccccc21` [Compound 2 a, Methyl (S)‐2‐[2‐oxo‐1‐(prop‐2‐yn‐1‐yl)‐1,2‐dihydroquinoline‐4‐carbox amido]propanoate], the MIC in [1] stood at 620 µg/mL (≈ 1990 µM); in [2] it was 620 µg/mL (≈ 1990 µM); in experiment [3], 5000 µg/mL (≈ 16000 µM); in experiment [6] it was 10000 µg/mL (≈ 32000 µM); in experiment [5] it was 2500 µg/mL (≈ 8000 µM).
A word on the zone of inhibition: it is the size of the clear area around the sample on an inoculated plate. With `COC(=O)[C@H](C)NC(=O)c1cc(=O)n(Cc2cn(Cc3ccccc3Br)nn2)c2ccccc12` [Compound 3a4, Methyl (S)‐2‐{2‐oxo‐1‐[(1‐(2‐bromobenzyl)‐1H‐1,2,3‐triazol‐4‐yl)methyl]‐1,2‐dihydroquinoline‐4‐carboxamido}propanoate], the MIC in experiment [1] came out at 2500 µg/mL (≈ 4770 µM); in experiment [2], 2500 µg/mL (≈ 4770 µM); in experiment [3], 78 µg/mL (≈ 149 µM); in experiment [5], 310 µg/mL (≈ 591 µM). The “diameter of the inhibition zone” value in [7] and in experiment [8] was “did not show any antifungal activity” throughout. Moreover, the zone of inhibition at 10000 µg/mL in [9] was 18 mm.
On to `COC(=O)[C@H](C)NC(=O)c1cc(=O)n(Cc2cn(Cc3ccccc3C)nn2)c2ccc(Br)cc12` [Compound 3b3, Methyl (S)‐6‐bromo‐2‐{2‐oxo‐1‐[(1‐(2‐methylbenzyl)‐1H‐1,2,3‐triazol‐4‐yl)methyl]‐1,2‐dihydroquinoline‐4‐carboxamido}propanoate], for which the MIC turned out to be 620 µg/mL (≈ 1150 µM) in experiment [1], 620 µg/mL (≈ 1150 µM) in experiment [2], 310 µg/mL (≈ 576 µM) in experiment [3] and 2500 µg/mL (≈ 4640 µM) in experiment [5]. In addition, the “diameter of the inhibition zone” value in [7] and in experiment [8] was “did not show any antifungal activity” in each case.
`COC(=O)[C@H](C)NC(=O)c1cc(=O)n(Cc2cn(Cc3ccccc3Br)nn2)c2ccc(Br)cc12` [Compound 3b4, Methyl (S)‐6‐bromo‐2‐{2‐oxo‐1‐[(1‐(2‐bromobenzyl)‐1H‐1,2,3‐triazol‐4‐yl)methyl]‐1,2‐dihydroquinoline‐4‐carboxamido}propanoate]: the MIC worked out at 1250 µg/mL (≈ 2070 µM) in [1], 310 µg/mL (≈ 514 µM) in [2], 9.75 µg/mL (≈ 16.2 µM) in experiment [3] and 2500 µg/mL (≈ 4140 µM) in experiment [5]. The “diameter of the inhibition zone” value in experiment [7] and in experiment [8] was “did not show any antifungal activity” in each case.
Turning to `CCCCCn1cc(Cn2c(=O)cc(C(=O)N[C@@H](C)C(=O)OC)c3ccccc32)nn1` [Compound 3a1, Methyl (S)‐2‐{2‐oxo‐1‐[(1‐pentyl‐1H‐1,2,3‐triazol‐4‐yl)methyl]‐1,2‐dihydroquinoline‐4‐carboxamido}propanoate], the MIC in experiment [1] is 2500 µg/mL (≈ 5880 µM); in [2], 78 µg/mL (≈ 183 µM); in experiment [3] it was 310 µg/mL (≈ 729 µM); in experiment [5], 1250 µg/mL (≈ 2940 µM). Moreover, the “diameter of the inhibition zone” value in experiment [7] and in experiment [8] was “did not show any antifungal activity” throughout.
